This is a sample that favours compounds with a hit; in the whole collection about 1.1% have one here.
Furin inhibitor = inhibitors of human furin; AID 463115; hit rate 0.061% among 220,000; purified furin, fluorogenic substrate cleavage; inhibition, % at 20 µM or 30 µM; in the data active = inhibition above about 25%
Thrombin inh = inhibitors of human thrombin; P00734; alpha-thrombin, Boc-VPR-AMC fluorogenic substrate cleavage; inhibition, % at 5 µM; hit rate 0.26% among 220,000;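 active = inhibition at or above 40%; inactive = inhibition below 40%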;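 also: 0% = enzyme with no compound and 100% = wells without enzyme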
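signal = AMC fluorescence, 355/460 nm | material = human alpha-thrombin enzyme | control set = enzyme without compound as high, wells lacking enzyme as low | times = reaction at room temperature | read-out basis = percent inhibition scaled between no-compound controls and no-enzyme blanks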
KLK5 inh = blocks human kallikrein 5 protease activity. hit rate 0.59% among 210,000. recombinant hK5, fluorogenic AMC substrate cleavage. inhibition, % at 5 µM. AID 873;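 active = inhibition of 40% or more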;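 also: 0% = enzyme controls without compound and 100% = no-enzyme blanks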
FXIIa inh 1536 = factor XIIa (human) inhibition | purified FXIIa, Boc-QGR-AMC fluorogenic substrate, 2 h | hit rate 0.3% among 220,000 | inhibition, % at 5 µM; in the data active = inhibition above about 40%;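 also: 0% = enzyme with no compound and 100% = blank without enzyme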
FXIa inh 1536 = inhibitors of human coagulation factor XIa. P03951. purified FXIa, Boc-Glu-Ala-Arg-AMC fluorogenic substrate. inhibition, % at 5 µM. hit rate 0.14% among 220,000;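 active = inhibition of at least 40%; inactive = inhibition below 40%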;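 also: fluorescence of freed AMC excited at 355 nm; 0% = enzyme without compound and 100% = no enzyme blank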
Target sequence (P03951 19-387 limits assumed): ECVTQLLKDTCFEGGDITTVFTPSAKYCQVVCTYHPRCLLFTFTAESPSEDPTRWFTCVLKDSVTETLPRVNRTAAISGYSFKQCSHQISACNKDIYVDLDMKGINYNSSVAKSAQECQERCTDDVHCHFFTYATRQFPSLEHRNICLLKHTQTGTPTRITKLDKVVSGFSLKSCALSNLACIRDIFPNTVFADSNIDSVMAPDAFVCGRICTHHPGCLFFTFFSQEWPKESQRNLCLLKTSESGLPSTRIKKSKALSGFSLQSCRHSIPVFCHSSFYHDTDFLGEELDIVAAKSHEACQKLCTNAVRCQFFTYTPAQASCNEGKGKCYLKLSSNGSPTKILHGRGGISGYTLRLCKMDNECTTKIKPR
Target sequence (P03951 388-625 limits assumed): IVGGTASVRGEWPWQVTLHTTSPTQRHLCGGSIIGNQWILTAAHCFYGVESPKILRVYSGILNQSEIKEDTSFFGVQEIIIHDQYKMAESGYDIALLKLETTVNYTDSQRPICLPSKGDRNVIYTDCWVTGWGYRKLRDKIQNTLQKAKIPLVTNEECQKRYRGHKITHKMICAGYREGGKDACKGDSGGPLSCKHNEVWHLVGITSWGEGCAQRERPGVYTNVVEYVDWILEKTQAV
* = called active by the depositor; · = no result shown.

SMILES	Furin inhibitor	Thrombin inh	KLK5 inh	FXIIa inh 1536	FXIa inh 1536
O=C(COC(=O)c1ccc([N+](=O)[O-])s1)Nc1cccc(S(=O)(=O)NC2=NCCCCC2)c1	-8	45*	2	6	6
O=C(O)CN(C1CCCCC1)S(=O)(=O)c1ccc(F)cc1	-16	-3	0	12	6
C/C(Cc1ccccc1)=N\NC(=O)CNC(=O)c1ccc(Cl)cc1Cl	-13	4	78*	86*	12
CNC(=O)C1CC(=O)N(CCc2ccc(OC)cc2)C(=Nc2ccc(OC)cc2)S1 (stereo not drawn)	27*	-6	-13	17	12
Cc1nc(/N=C\N(C)C)sc1C(=O)Nc1ccccc1	-20	25	48*	14	11
O=C(c1cn[nH]c1)N1CCc2c([nH]c3ccccc23)C1c1c(F)cccc1Cl (stereo not drawn)	-30	2	75*	15	0
COc1ccccc1NC(=O)CCS(=O)(=O)c1ccccc1	-12	52*	29	24	31
CN(C)c1ccc(C(=O)NN2C(=O)c3ccccc3C2=O)cc1	-19	-1	-4	99*	0
CCOc1ccc(C(=O)NCc2ccco2)cc1	-16	0	-1	4	-16
COc1ccc(-c2cc([C@H]3[C@@H]4C=CCC[C@@]4(C)C(=O)N3Cc3ccccc3)ccc2F)cc1	4	11	42*	14	20
O=c1cc(-c2ccc([N+](=O)[O-])cc2)nc2cc(-c3ccc(Cl)cc3)[nH]n12	-10	63*	48*	-3	16
Cc1c(N2C(=O)/C(=C3/C(=O)N(C)c4ccccc43)SC2=S)c(=O)n(-c2ccccc2)n1C	-28	6	-1	20	6
O=C(CC1Sc2ccccc2NC1=O)NCc1ccc(Cl)cc1 (stereo not drawn)	-14	4	-6	10	1
COC(=O)CN(c1cc(Cl)ccc1OC)S(=O)(=O)c1ccc(C)cc1	-20	-2	0	9	0
Cc1ccccc1Nc1nc(N)nc(CCl)n1	-6	-9	0	3	-2
CCc1nc2sccc2c(=O)[nH]1	4	44*	56*	23	32
O=C(COC(=O)CCC(=O)c1cccs1)Nc1ncc(Cl)cc1Cl	-22	24	1	-1	6
Cc1cc(C)c2c(N)c(C(=O)N/N=C/c3cccs3)sc2n1	-18	-4	0	-2	-2
C=CCn1c(=S)sc2c(=O)[nH]cnc21	-6	-5	-4	4	-3
Clc1ccccc1-c1nc(-c2ccncc2)no1	-10	0	-3	11	1
Cn1c([N+](=O)[O-])cnc1N1CCN(c2nncs2)C1=O	0	-5	0	8	5
CCOC(=O)Cn1nc(C)c(NC(=O)COc2ccccc2[N+](=O)[O-])c1C	-7	-8	-6	-5	-3
CCOC(=O)C1CCCN(C(=O)c2cc3ncc(Br)cn3n2)C1 (stereo not drawn)	-22	17	48*	28	13
CC(C)(C)NC(=O)c1cccc(NC(=O)c2ccc(NC(=O)c3ccco3)cc2)c1	-12	-2	0	5	-8
CCC(Sc1ncccc1C(=O)O)C(=O)N1CCCC1 (stereo not drawn)	28*	2	-24	17	2
SMILES	Furin inhibitor	Thrombin inh	KLK5 inh	FXIIa inh 1536	FXIa inh 1536
COc1ccc(NC(=O)C2CCC(=O)N2)cc1 (stereo not drawn)	-24	-14	-16	12	3
CC(CN1C(C)CCCC1C)OC(=O)c1ccc(Cl)cc1Cl (stereo not drawn)	-16	10	34	45*	25
c1csc(-c2nc3ccccc3[nH]2)c1	-53	13	4	43*	7
COc1cccc(NC(=S)Nc2ccc(Br)cc2Cl)c1	0	51*	39	41*	36
Cc1cc(F)ccc1S(=O)(=O)Nc1ncnc2sc3c(c12)CCC3	-9	2	11	23	41*
C/C(=N\NC(=S)NC1CCCCC1)c1cccc(C(F)(F)F)c1	-14	-7	-3	2	-5
COc1cccc(OC)c1-c1nn2c(-c3ccco3)nnc2s1	-15	38	45*	45*	8
Cc1ccc(C(CC(=O)NCCCN(C)C)c2ccc(OC(C)C)cc2)cc1 (stereo not drawn)	0	3	20	63*	16
NNC(=O)CCc1nc2ccccc2[nH]1	-10	0	9	9	6
CC(C)c1ccc(NC(=O)C2CCCN(S(=O)(=O)c3cnc[nH]3)C2)cc1 (stereo not drawn)	-15	8	62*	-1	-2
c1ccc(CSc2ncnc3sccc23)cc1	-12	37	42*	37	25
O=C(Cn1cnc2ccccc21)N/N=C/C(Br)=C/c1ccccc1	-15	-9	-6	12	8
COc1ccc(Br)cc1/C=N/NC(=O)CN1CCN(Cc2ccccc2)CC1	-2	-6	41*	5	-17
O=C(CN1CCN(Cc2ccccc2)CC1)N/N=C/c1ccc(Br)s1	-17	-1	0	3	11
CCOc1ccccc1CN1CCN(Cc2ccon2)CC1CCO (stereo not drawn)	-13	-7	-1	4	-2
C#CCOCCOCCOCCNc1nc(N2CCN(C(=O)Cn3cc(CCCCN)nn3)CC2)nc(N2CCN(C(=O)[C@H](C)n3cc(CCCN=C(N)N)nn3)CC2)n1	-10	38	1	7	-6
Cc1nc(N(C)C)c2sc(=S)n(Cc3ccccc3)c2n1	-27	-1	·	11	2
CCc1nc(OCCN(C)C)c2oc3ccccc3c2n1	-12	22	43*	21	21
Cc1csc(SCC(=O)NCc2ccccc2Cl)n1	-2	48*	35	21	26
O=C(c1cccnc1)n1nc(-c2ccco2)nc1NCc1cccs1	-20	97*	0	8	2
O=C(CCc1ccccc1)Nc1cc(C(=O)O)cc(C(=O)O)c1	-32	-9	3	7	-3
CCOC(=O)c1sc(N)c(C#N)c1CSc1nc2ccc(OCC)cc2[nH]1	-14	-15	-3	-13	-7
CSc1nnnn1-c1ccc(C)c(Cl)c1	-11	-1	-9	14	5
O=C(NC1CCCCCCC1)C1c2ccccc2C(=O)N1Cc1cccs1 (stereo not drawn)	-13	1	-2	9	0
S=c1[nH]nc(-c2ccncc2)n1/N=C/C=C/c1ccco1	6	37	30	74*	28
COCCNC(=S)NN=C1CCCCCC1	-7	47*	41*	54*	34
COC(=O)c1ccc(C(NC(=O)c2cccnc2)NC(=O)c2cccnc2)cc1	-13	6	17	25	9
C=C(C)CN=c1scc(C)n1/N=C/c1ccco1	-8	9	43*	10	4

Screening results deposited in PubChem by several laboratories.
